# Measured values published in ChEMBL document CHEMBL4270630.
# What was measured:
# [1] = test system: Human coronavirus 229E; test: Antiviral activity against Human coronavirus 229E infected in HEL299 cells assessed as reduction in virus induced cytopathic effect after 5 days by microscopic method; format: functional, organism-based; details: HEL 299, 120 h
# Procedure, shortened: (§1)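 Confluent HEL 299 cells in medium with 2% FCS were exposed to HCoV-229E (100 CCID50/well) together with compounds and held for 5 days at 35 °C. EC50 (CPE reduction) and MCC (minimal morphology change) were determined by microscopy. SI is MCC/EC50.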
# [2] = test system: Influenza A virus; test: Antiviral activity against Influenza A virus A/PR/8/34(H1N1) infected in MDCK cells assessed as reduction in virus-induced cytopathic effect after 3 days by microscopic method; format: functional, organism-based, A/Puerto Rico/8/1934(H1N1); details: Influenza A virus, A/Puerto Rico/8/1934(H1N1), MDCK, 72 h
# Procedure, shortened: (§2)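 Semi-confluent MDCK cells were infected at an MOI of 0.0004 PFU/cell in Ultra-MDCK infection medium with 2 μg/mL TPCK-trypsin, together with compounds. After 3 days at 35 °C, CPE was scored by microscopy and confirmed by MTS formazan viability. EC50 is the concentration giving 50% inhibition of virus-induced CPE. Values are means of two to five independent tests.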
# [3] = Cytotoxicity against human A549 cells assessed as changes in cell morphology after 3 days by microscopic method; format: cell-based
# Procedure, shortened: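 Mock-infected A549 cells were incubated with compounds for 3 days. MCC is the concentration causing minimal change in cell morphology by microscopy.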
# [4] = test system: Influenza A virus; test: Antiviral activity against Influenza A virus A/Virginia/ATCC3/2009(H1N1pdm) infected in MDCK cells after 3 days by MTS assay; format: functional, organism-based, Influenza A virus (A/Virginia/03/2009(H1N1)); details: 72 h; procedure, shortened: as §2
# [5] = test system: Influenza B virus; test: Antiviral activity against Influenza B virus B/Ned/537/05 infected in MDCK cells assessed as reduction in virus-induced cytopathic effect after 3 days by microscopic method; format: functional, organism-based; details: B/Ned/537/05, MDCK, 72 h
# Procedure, shortened: (§3)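 Semi-confluent MDCK cells were infected at an MOI of 0.0004 PFU/cell in Ultra-MDCK infection medium with 2 μg/mL TPCK-trypsin, together with compounds. After 3 days at 35 °C, CPE was scored by microscopy and confirmed by MTS formazan viability. Values are means of two to five independent tests.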
# [6] = Cytotoxicity against HEL299 cells assessed as changes in cell morphology after 5 days by microscopic method; format: cell-based, HEL 299; details: human; procedure, shortened: as §1
# [7] = test system: Influenza A virus; test: Antiviral activity against Influenza A virus A/Virginia/ATCC3/2009(H1N1pdm) infected in MDCK cells assessed as reduction in virus-induced cytopathic effect after 3 days by microscopic method; format: functional, organism-based, Influenza A virus (A/Virginia/03/2009(H1N1)); details: 72 h; procedure, shortened: as §2
# [8] = test system: H3N2 subtype; test: Antiviral activity against Influenza A virus A/HK/7/87(H3N2) infected in MDCK cells assessed as reduction in virus-induced cytopathic effect after 3 days by microscopic method; format: functional, organism-based; details: A/Hong Kong/7/1987(H3N2), 72 h; procedure, shortened: as §2
# [9] = test system: H3N2 subtype; test: Antiviral activity against Influenza A virus A/HK/7/87(H3N2) infected in MDCK cells after 3 days by MTS assay; format: functional, organism-based; details: A/Hong Kong/7/1987(H3N2), 72 h; procedure, shortened: as §2
# [10] = test system: Human coronavirus 229E; test: Antiviral activity against Human coronavirus 229E infected in human A549 cells assessed as reduction in virus RNA level after 3 days by qRT-PCR method; format: functional; details: A549, 72 h
# Procedure, shortened: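 Confluent A549 cells were infected with HCoV-229E in 2% FCS medium with compounds present. The inoculum was removed at 1 h and compounds were kept on at 35 °C. Supernatants were harvested at day 3, lysed at 75 °C for 10 min, and viral genome copies counted by one-step qRT-PCR.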
# [11] = test system: Influenza B virus; test: Antiviral activity against Influenza B virus B/Ned/537/05 infected in MDCK cells after 3 days by MTS assay; format: functional, organism-based; details: B/Ned/537/05, MDCK, 72 h; procedure, shortened: as §3
# [12] = test system: Influenza A virus; test: Antiviral activity against Influenza A virus A/PR/8/34(H1N1) infected in MDCK cells after 3 days by MTS assay; format: functional, organism-based, A/Puerto Rico/8/1934(H1N1); details: Influenza A virus, A/Puerto Rico/8/1934(H1N1), MDCK, 72 h; procedure, shortened: as §2
# [13] = test system: MDCK; test: Cytotoxicity against MDCK cells assessed as reduction in cell viability after 3 days by MTS assay; format: cell-based, Canis lupus familiaris; details: dog, mdck, 72 h
# [14] = Cytotoxicity against MDCK cells assessed as alteration in cell morphology after 3 days by microscopic method; format: cell-based, Canis lupus familiaris; details: dog
# Procedure, shortened: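 Mock-infected MDCK cells were treated with compounds in parallel with the antiviral assay, 3 days at 35 °C. MCC is the concentration causing minimal change in cell morphology by microscopy. CC50 is the 50% cytotoxic concentration by MTS formazan viability assay.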
# [15] = test system: Influenza B virus; test: Antiviral activity against Influenza B virus B/HK/05/72 infected in MDCK cells assessed as reduction in virus-induced cytopathic effect after 3 days by microscopic method; format: functional, organism-based; details: B/Hong Kong/05/1972, MDCK, 72 h; procedure, shortened: as §2
# [16] = test system: Influenza B virus; test: Antiviral activity against Influenza B virus B/HK/05/72 infected in MDCK cells after 3 days by MTS assay; format: functional, organism-based; details: B/Hong Kong/05/1972, MDCK, 72 h; procedure, shortened: as §2
SMILES,EC50 [1] [µM],EC50 [2] [µM],MCC at 72 h [3] [µM],EC50 [4] [µM],EC50 [5] [µM],MCC at 120 h [6] [µM],EC50 [7] [µM],EC50 [8] [µM],EC50 [9] [µM],EC90 [10] [µM],EC99 [10] [µM],EC50 [11] [µM],EC50 [12] [µM],CC50 [13] [µM],MCC at 72 h [14] [µM],EC50 [15] [µM],EC50 [16] [µM]
CC(=O)N[C@H]1[C@H](O[C@@H]2c3ccc(c(Cl)c3)Oc3cc4cc(c3O)Oc3ccc(cc3Cl)C[C@H]3NC(=O)[C@H](NS(=O)(=O)c5ccccc5)c5ccc(O)c(c5)Oc5cc(O)cc(c5)[C@H](NC3=O)C(=O)N[C@H]4C(O)N[C@H]3C(=O)N[C@H]2C(=O)N[C@@H](C(=O)O)c2cc(O)cc(O)c2-c2cc3ccc2O)O[C@H](CO)[C@@H](O)[C@@H]1O (some centres undefined),5.5,16,> 50,52,51,≥ 20,46,25,23,6.8,11,21,27,> 100,100,–,–
CC(=O)N[C@H]1[C@H](O[C@@H]2c3ccc(c(Cl)c3)Oc3cc4cc(c3O)Oc3ccc(cc3Cl)C[C@H]3NC(=O)[C@H](NS(=O)(=O)c5cccc6c(N(C)C)cccc56)c5ccc(O)c(c5)Oc5cc(O)cc(c5)[C@H](NC3=O)C(=O)N[C@H]4C(O)N[C@H]3C(=O)N[C@H]2C(=O)N[C@@H](C(=O)O)c2cc(O)cc(O)c2-c2cc3ccc2O)O[C@H](CO)[C@@H](O)[C@@H]1O (some centres undefined),> 100,4.9,–,5.9,6.7,≥ 4,6.3,8.3,2.3,–,–,5.3,7,52,20,–,–
CCCCSC1=C(SCCCC)C(=O)N(Cc2cn(C3C(=O)N[C@@H]4Cc5ccc(c(Cl)c5)Oc5cc6cc(c5O)Oc5ccc(cc5Cl)[C@@H](O[C@@H]5O[C@H](CO)[C@@H](O)[C@H](O)[C@H]5NC(C)=O)[C@H]5NC(=O)[C@H](NC(O)[C@@H]6NC(=O)[C@@H](NC4=O)c4cc(O)cc(c4)Oc4cc3ccc4O)c3ccc(O)c(c3)-c3c(O)cc(O)cc3[C@H](C(=O)O)NC5=O)nn2)C1=O (some centres undefined),5.4,2.1,> 50,7.4,2.5,≥ 20,9.8,> 100,4.9,5.9,11,3.5,3.2,28,20,–,–
CC(=O)Nc1ccc(S(=O)(=O)N[C@H]2C(=O)N[C@@H]3Cc4ccc(c(Cl)c4)Oc4cc5cc(c4O)Oc4ccc(cc4Cl)[C@@H](O[C@@H]4O[C@H](CO)[C@@H](O)[C@H](O)[C@H]4NC(C)=O)[C@H]4NC(=O)[C@H](NC(O)[C@@H]5NC(=O)[C@@H](NC3=O)c3cc(O)cc(c3)Oc3cc2ccc3O)c2ccc(O)c(c2)-c2c(O)cc(O)cc2[C@H](C(=O)O)NC4=O)cc1 (some centres undefined),> 100,> 100,–,> 100,> 100,≥ 20,> 100,> 100,> 100,–,–,47,> 100,60,100,–,–
CCCSC1=C(SCCC)C(=O)N(Cc2cn(C3C(=O)N[C@@H]4Cc5ccc(c(Cl)c5)Oc5cc6cc(c5O)Oc5ccc(cc5Cl)[C@@H](O[C@@H]5O[C@H](CO)[C@@H](O)[C@H](O)[C@H]5NC(C)=O)[C@H]5NC(=O)[C@H](NC(O)[C@@H]6NC(=O)[C@@H](NC4=O)c4cc(O)cc(c4)Oc4cc3ccc4O)c3ccc(O)c(c3)-c3c(O)cc(O)cc3[C@H](C(=O)O)NC5=O)nn2)C1=O (some centres undefined),–,> 100,–,> 100,–,–,> 100,> 100,> 100,–,–,–,> 100,22,20,> 100,> 100
